Experimental data from ChEMBL document CHEMBL1123920, “Leukotriene D4 antagonists and 5-lipoxygenase inhibitors. Synthesis of benzoheterocyclic [(methoxyphenyl)amino]oxoalkanoic acid esters” (J Med Chem, 1987).
Each block holds one compound with its values, some of them ahead of it.

What was measured:
Cavia porcellus = experiment: Ability to inhibit the Ovalbumin induced bronchospasm in guinea pig was determined in vivo at a dose of 50 mg/kg id; assay type: functional; details: route intraduodenal
Method in brief: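 Guinea pigs were challenged with LTD4 or ovalbumin to induce bronchospasm, and test agent was given intraduodenally. Read-out is percent inhibition of bronchospasm. Significance uses a two-tailed Student's t test (p < 0.05). N is the number of treated animals.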

[1] = target: T1, Polyunsaturated fatty acid 5-lipoxygenase (Rattus norvegicus) (UniProt P12527); experiment: Ability to inhibit Lipoxygenase in vitro was determined; NA is <50% inhibition at 100 uM
T1 sequence (whole entry): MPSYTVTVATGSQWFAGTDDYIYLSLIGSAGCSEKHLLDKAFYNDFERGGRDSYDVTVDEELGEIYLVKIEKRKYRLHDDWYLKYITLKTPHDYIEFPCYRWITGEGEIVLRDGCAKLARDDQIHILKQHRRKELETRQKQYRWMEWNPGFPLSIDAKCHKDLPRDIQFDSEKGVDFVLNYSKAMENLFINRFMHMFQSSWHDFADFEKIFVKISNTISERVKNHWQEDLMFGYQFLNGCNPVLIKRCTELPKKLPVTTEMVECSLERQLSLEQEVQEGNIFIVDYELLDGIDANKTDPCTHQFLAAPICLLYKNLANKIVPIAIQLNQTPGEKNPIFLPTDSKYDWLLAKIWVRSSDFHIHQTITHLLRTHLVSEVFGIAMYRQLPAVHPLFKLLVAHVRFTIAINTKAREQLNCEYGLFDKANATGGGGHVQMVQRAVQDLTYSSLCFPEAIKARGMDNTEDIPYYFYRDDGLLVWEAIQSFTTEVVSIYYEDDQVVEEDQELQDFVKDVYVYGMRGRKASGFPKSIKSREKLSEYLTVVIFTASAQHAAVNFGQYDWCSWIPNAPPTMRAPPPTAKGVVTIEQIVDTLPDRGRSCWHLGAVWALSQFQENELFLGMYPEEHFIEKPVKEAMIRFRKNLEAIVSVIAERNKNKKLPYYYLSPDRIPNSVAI
Method in brief: (§1)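 Source is rat polymorphonuclear leukocyte (PMN) 5-lipoxygenase. IC50 values come from nonlinear regression analysis, significant at p < 0.05.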

Rattus norvegicus [2] = species on record: Rattus norvegicus; experiment: Tested for metabolic activation counted as mean number of revertants in strains TA98, TA100, TA1535, and TA1538, three plates per treatment at 0.02 mg per plate, without activation in the absence of S-9 rat liver homogenates in Ames test; assay type: functional, organism-based
Rattus norvegicus [3] = species on record: Rattus norvegicus; experiment: Tested for metabolic activation counted as mean number of revertants in strains TA98, TA100, TA1535, and TA1538, three plates per treatment at 0.06 mg per plate, without activation in the absence of S-9 rat liver homogenates in Ames test; assay type: functional, organism-based
Rattus norvegicus [4] = species on record: Rattus norvegicus; experiment: Tested for metabolic activation counted as mean number of revertants in strains TA98, TA100, TA1535, and TA1538, three plates per treatment at 0.6 mg per plate, without activation in the absence of S-9 rat liver homogenates in Ames test; assay type: functional, organism-based
Rattus norvegicus [5] = species on record: Rattus norvegicus; experiment: Tested for metabolic activation counted as mean number of revertants in strains TA98, TA100, TA1535, and TA1538, three plates per treatment at 2.0 mg per plate, with activation provided by S-9 rat liver homogenates in Ames test; assay type: functional, organism-based
Rattus norvegicus [6] = species on record: Rattus norvegicus; experiment: Tested for metabolic activation counted as mean number of revertants in strains TA98, TA100, TA1535, and TA1538, three plates per treatment at 2.0 mg per plate, without activation in the absence of S-9 rat liver homogenates in Ames test; assay type: functional, organism-based
Rattus norvegicus [7] = species on record: Rattus norvegicus; experiment: Tested for metabolic activation counted as mean number of revertants in three plates per treatment at 0.06 mg per plate, with activation provided by S-9 rat liver homogenates in Ames test; assay type: functional, organism-based
Rattus norvegicus [8] = species on record: Rattus norvegicus; experiment: Tested for metabolic activation counted as mean number of revertants in strains TA98, TA100, TA1535, and TA1538, three plates per treatment at 0.2 mg per plate, with activation provided by S-9 rat liver in Ames test; assay type: functional
Rattus norvegicus [9] = species on record: Rattus norvegicus; experiment: Tested for metabolic activation counted as mean number of revertants in strains TA98, TA100, TA1535, and TA1538, three plates per treatment at 0.2 mg per plate, without activation in the absence of S-9 rat liver homogenates in Ames test; assay type: functional, organism-based
[10] = target: T2, Polyunsaturated fatty acid 5-lipoxygenase (Rattus norvegicus, UniProt P12527); experiment: (§2) Ability to inhibit Lipoxygenase in vitro was determined
T2 sequence (P12527 whole entry): T1 sequence (whole entry)

Rattus norvegicus [11] = species on record: Rattus norvegicus; experiment: Tested for metabolic activation counted as mean number of revertants in strains TA98, TA100, TA1535, and TA1538, three plates per treatment at 0.6 mg per plate, with activation provided by S-9 rat liver in Ames test; assay type: functional
Rattus norvegicus [12] = species on record: Rattus norvegicus; experiment: Tested for metabolic activation counted as mean number of revertants in three plates per treatment at 0.02 mg per plate, with activation provided by S-9 rat liver homogenates in Ames test; assay type: functional, organism-based
[13] = target: T2, Polyunsaturated fatty acid 5-lipoxygenase; experiment: as §2; method in brief: as §1; remark: listed apart in the source
Rattus norvegicus [14] = species on record: Rattus norvegicus; experiment: Tested for metabolic activation counted as mean number of revertants in strains TA98, TA100, TA1535, and TA1538, three plates per treatment at 0.05 mg per plate, with activation provided by S-9 rat liver homogenates in Ames test; assay type: functional, organism-based
Rattus norvegicus [15] = species on record: Rattus norvegicus; experiment: Tested for metabolic activation counted as mean number of revertants in strains TA98, TA100, TA1535, and TA1538, three plates per treatment at 0.05 mg per plate, without activation in the absence of S-9 rat liver homogenates in Ames test; assay type: functional, organism-based
Rattus norvegicus [16] = species on record: Rattus norvegicus; experiment: Tested for metabolic activation counted as mean number of revertants in strains TA98, TA100, TA1535, and TA1538, three plates per treatment at 1.5 mg per plate, without activation in the absence of S-9 rat liver homogenates in Ames test; assay type: functional, organism-based
Rattus norvegicus [17] = species on record: Rattus norvegicus; experiment: Tested for metabolic activation counted as mean number of revertants in strains TA98, TA100, TA1535, and TA1538, three plates per treatment at 1.5 mg per plate, with activation provided by S-9 rat liver homogenates in Ames test; assay type: functional, organism-based
Rattus norvegicus [18] = species on record: Rattus norvegicus; experiment: Tested for metabolic activation counted as mean number of revertants in strains TA98, TA100, TA1535, and TA1538, three plates per treatment at 5.0 mg per plate, without activation in the absence of S-9 rat liver homogenates in Ames test; assay type: functional, organism-based
Rattus norvegicus [19] = species on record: Rattus norvegicus; experiment: Tested for metabolic activation counted as mean number of revertants in strains TA98, TA100, TA1535, and TA1538, three plates per treatment at 5.0 mg per plate, with activation provided by S-9 rat liver homogenates in Ames test; assay type: functional, organism-based
Rattus norvegicus [20] = species on record: Rattus norvegicus; experiment: Tested for metabolic activation counted as mean number of revertants in strains TA98, TA100, TA1535, and TA1538, three plates per treatment at 0.15 mg per plate, with activation provided by S-9 rat liver homogenates in Ames test; assay type: functional, organism-based
Rattus norvegicus [21] = species on record: Rattus norvegicus; experiment: Tested for metabolic activation counted as mean number of revertants in strains TA98, TA100, TA1535, and TA1538, three plates per treatment at 0.15 mg per plate, without activation in the absence of S-9 rat liver homogenates in Ames test; assay type: functional, organism-based
Rattus norvegicus [22] = species on record: Rattus norvegicus; experiment: Tested for metabolic activation counted as mean number of revertants in strains TA98, TA100, TA1535, and TA1538, three plates per treatment at 0.5 mg per plate, with activation provided by S-9 rat liver homogenates in Ames test; assay type: functional, organism-based
[23] = target: T1, Polyunsaturated fatty acid 5-lipoxygenase (Rattus norvegicus); experiment: Ability to inhibit the rat Lipoxygenase in vitro was determined; NA is <50% inhibition at 100 uM; method in brief: as §1
[24] = tested on: Cysteinyl leukotriene receptor (Cavia porcellus); experiment: Inhibition of LTD4 induced bronchospasm in guinea pig was determined in at 50 mg/kg i.d.

Structure (SMILES): COC(=O)CCC(=O)Nc1cccc(OCC(=O)Nc2ccccc2)c1
inhibition in vivo at 50 mg/kg (Cavia porcellus): 7% | inhibition [1]: < 50%

Structure (SMILES): COC(=O)C1CC(=O)N(c2cccc(OCc3ccc4ccccc4n3)c2)C1 (stereo not given)
inhibition in vivo at 50 mg/kg (Cavia porcellus): 29% | Mean no. of revertants (Rattus norvegicus [2]): 10 | Mean no. of revertants (Rattus norvegicus [3]): 13 | Mean no. of revertants (Rattus norvegicus [4]): 421 | Mean no. of revertants (Rattus norvegicus [5]): 84 | Mean no. of revertants (Rattus norvegicus [6]): 475 | Mean no. of revertants (Rattus norvegicus [7]): 10 | Mean no. of revertants (Rattus norvegicus [8]): 10 | Mean no. of revertants (Rattus norvegicus [9]): 16 | IC50 [10]: 19.1 µM | Mean no. of revertants (Rattus norvegicus [11]): 15 | Mean no. of revertants (Rattus norvegicus [12]): 12

Structure (SMILES): COC(=O)C1CC(=O)N(c2cccc(OCc3nc4ccccc4n3C)c2)C1 (stereo not given)
inhibition [1]: < 50%

Structure (SMILES): O=C1CCC(=O)N1c1cccc(OCc2nc3ccccc3s2)c1
inhibition in vivo at 50 mg/kg (Cavia porcellus): 18% | inhibition [1]: < 50%

Structure (SMILES): COC(=O)CCC(=O)Nc1cccc(OCc2ccc3ccccc3n2)c1
inhibition in vivo at 50 mg/kg (Cavia porcellus): 43% | Mean no. of revertants (Rattus norvegicus [14]): 15 | Mean no. of revertants (Rattus norvegicus [15]): 24 | Mean no. of revertants (Rattus norvegicus [16]): 2930 | Mean no. of revertants (Rattus norvegicus [17]): 2770 | Mean no. of revertants (Rattus norvegicus [18]): 2260 | Mean no. of revertants (Rattus norvegicus [19]): 2880 | Mean no. of revertants (Rattus norvegicus [20]): 15 | Mean no. of revertants (Rattus norvegicus [21]): 25 | Mean no. of revertants (Rattus norvegicus [22]): 566

Structure (SMILES): COC(=O)CCC(=O)N(O)c1cccc(OCc2nc3ccccc3s2)c1
inhibition in vivo at 50 mg/kg (Cavia porcellus): 6% | IC50 [10]: 0.36 µM | inhibition [24]: 79%

Structure (SMILES): COC(=O)CCC(=O)N(C)c1cccc(OCc2nc3ccccc3s2)c1
inhibition in vivo at 50 mg/kg (Cavia porcellus): 19% | IC50 [10]: 21 µM

Continued, in another order:

IC50 [10]: 17.9 µM
Structure (SMILES): COC(=O)CCC(=O)Nc1cccc(OCc2cc3ccccc3o2)c1
inhibition in vivo at 50 mg/kg (Cavia porcellus): 12%

IC50 [13]: 69.7 µM
Structure (SMILES): COC(=O)CCC(=O)Nc1cccc(OCc2nc3ccccc3o2)c1
inhibition in vivo at 50 mg/kg (Cavia porcellus): -65%

inhibition [1]: < 50%
Structure (SMILES): COC(=O)CCC(=O)Nc1cccc(OCc2ccccn2)c1

inhibition [23]: < 50%
Structure (SMILES): Cn1c(COc2cccc(NC(=O)CCC(=O)O)c2)nc2ccccc21

IC50 [13]: 17 µM
Structure (SMILES): COC(=O)CC(=O)Nc1cccc(OCc2nc3ccccc3s2)c1
inhibition in vivo at 50 mg/kg (Cavia porcellus): 58%
